In test [1] the target is 5'-nucleotidase (Homo sapiens) (UniProt P21589). As to the kind of experiment: Inhibition of recombinant cN-II (unknown origin) assessed as reduction in inorganic phosphate production at 1 mM pre-incubated for 10 mins followed by addition of IMP as substrate and measured after 5 mins by malachite green based assay relative to control. The method in brief:
(§1)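 Purified recombinant cN-II (0.1 μM final) in 50 mM imidazole pH 6.5, 500 mM NaCl and 10 mM MgCl2 was preincubated on ice with compound for 10 min. IMP (50 μM, equimolar Mg) was then added for 5 min at 37 °C.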

Test [2] has the same target. As to the kind of experiment: Inhibition of recombinant cN-II (unknown origin) assessed as reduction in inorganic phosphate production at 200 uM pre-incubated for 10 mins followed by addition of IMP as substrate and measured after 5 mins by malachite green based assay relative to control. The method in brief:
as §1

The target of test [3] is T1, 5'-nucleotidase (Rattus norvegicus) (UniProt P21588).
T1 sequence (whole entry): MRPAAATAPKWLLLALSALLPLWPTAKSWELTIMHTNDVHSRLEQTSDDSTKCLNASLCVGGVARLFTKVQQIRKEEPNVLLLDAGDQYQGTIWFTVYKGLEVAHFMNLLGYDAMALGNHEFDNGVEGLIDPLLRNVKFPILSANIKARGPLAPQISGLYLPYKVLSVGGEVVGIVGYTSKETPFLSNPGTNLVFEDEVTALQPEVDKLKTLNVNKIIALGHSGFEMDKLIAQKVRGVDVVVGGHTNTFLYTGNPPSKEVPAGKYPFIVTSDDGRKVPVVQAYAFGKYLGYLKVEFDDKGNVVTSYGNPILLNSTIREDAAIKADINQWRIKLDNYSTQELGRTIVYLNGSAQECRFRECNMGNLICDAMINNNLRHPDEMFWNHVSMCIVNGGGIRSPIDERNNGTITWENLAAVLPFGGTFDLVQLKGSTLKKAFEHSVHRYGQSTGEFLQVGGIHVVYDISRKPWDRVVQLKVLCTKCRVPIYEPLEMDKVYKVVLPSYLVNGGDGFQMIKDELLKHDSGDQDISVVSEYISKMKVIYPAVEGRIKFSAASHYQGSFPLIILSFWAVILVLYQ
As to the kind of experiment: Inhibition of purified rat liver 5'-nucleotidase using IMP as substrate assessed as reduction in substrate dephosphorylation at 7 to 10 mM.

For test [4], the target named is T1, 5'-nucleotidase (Rattus norvegicus). As to the kind of experiment: Inhibition of purified rat liver 5'-nucleotidase using IMP as substrate assessed as reduction in substrate dephosphorylation at 2 to 6 mM.

Active and inactive are the calls of the source. No cut-off for these calls is given here.

Sequence of 5'-nucleotidase (Homo sapiens) (P21589 whole entry): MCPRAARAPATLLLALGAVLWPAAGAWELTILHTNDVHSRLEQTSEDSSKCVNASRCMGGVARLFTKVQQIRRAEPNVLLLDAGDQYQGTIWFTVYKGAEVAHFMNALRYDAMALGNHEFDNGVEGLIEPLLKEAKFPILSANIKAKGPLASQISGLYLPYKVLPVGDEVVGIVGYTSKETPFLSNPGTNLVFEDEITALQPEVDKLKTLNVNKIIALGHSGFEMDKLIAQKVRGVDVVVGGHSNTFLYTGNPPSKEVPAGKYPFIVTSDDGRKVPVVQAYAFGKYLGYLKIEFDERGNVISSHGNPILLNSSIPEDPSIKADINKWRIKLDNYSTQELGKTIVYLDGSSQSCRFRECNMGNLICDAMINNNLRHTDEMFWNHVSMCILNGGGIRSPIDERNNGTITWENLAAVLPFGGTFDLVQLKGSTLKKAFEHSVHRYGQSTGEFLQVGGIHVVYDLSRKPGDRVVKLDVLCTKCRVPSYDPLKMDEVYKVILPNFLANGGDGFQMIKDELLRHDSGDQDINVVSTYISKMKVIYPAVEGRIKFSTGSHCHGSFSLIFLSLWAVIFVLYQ

For `Nc1ncnc2c1ncn2COCc1ccccc1`, in test [1], the inhibition stood at 13%.

With `O=C(Nc1ncnc2nc[nH]c12)c1cccc(-c2cccc(-c3cn(CP(=O)(O)O)cn3)c2)c1`, the inhibition in test [2] is 49%. Same read-out and setting: then `O=C(Nc1ncnc2ncn(COCc3ccccc3)c12)c1cccc(-c2ccccc2)c1`, with 50%. Regarding `Nc1ncnc2c1ncn2Cc1ccccc1`, the inhibition in test [1] came out at 23%. `CC(C)CSC[C@H]1O[C@@H](n2cnc3c(=O)[nH]cnc32)[C@H](O)[C@@H]1O`: in test [3], the inhibition amounted to 50%. For the molecule `O=C(Nc1ncnc2[nH]cnc12)c1cccc(-c2cccc(-c3nn[nH]n3)c2)c1`, in test [2], the inhibition is 50%. Regarding `O=C(Nc1ncnc2[nH]cnc12)c1cccc(-c2ccccc2)c1`, in test [2], the inhibition is 68%. Still for that read-out and setting: as for `CC(=O)OCCn1cnc2c(NC(=O)c3cccc(-c4ccccc4)c3)ncnc21`, the figure is 62%. Still for that read-out and setting: as for `O=C(Nc1ncnc2c1ncn2Cc1ccccc1)c1cccc(-c2ccccc2)c1`, the figure is 57%. In the case of `Nc1ncnc2ncn(Cc3ccccc3)c12`, the inhibition in test [1] was determined as 26%. Take `O=C(Nc1ncnc2[nH]cnc12)c1cccc(-c2ccc(-c3nn[nH]n3)cc2)c1`: the inhibition in test [2] worked out at 60%. In the case of `CCOP(=O)(O)Cn1cnc(-c2cccc(-c3cccc(C(=O)Nc4ncnc5ncn(COCc6ccccc6)c45)c3)c2)c1`, in test [2], the inhibition came out at 60%. For the molecule `CCOC(=O)Cn1cnc2c(NC(=O)c3cccc(-c4ccccc4)c3)ncnc21`, the inhibition in test [2] amounted to 60%.

As to `CCOC(=O)Cn1cnc2c(N)ncnc21`, in test [2], the inhibition was determined as 3%. Consider `CCOC(=O)Cn1cnc2c(NC(=O)c3ccc(-c4ccccc4-c4nn[nH]n4)cc3)ncnc21`, for which the inhibition in test [2] was determined as 27%.

For `O=C(Nc1ncnc2c1ncn2CCO)c1cccc(-c2ccccc2)c1`, the inhibition in test [2] came out at 46%. Still for that read-out and setting: as for `CCOP(=O)(Cn1cnc2c(NC(=O)c3cccc(-c4ccccc4)c3)ncnc21)OCC`, the figure is 47%.

With `CC(C)CSC[C@H]1O[C@@H](n2cnc3c(N)ncnc32)[C@H](O)[C@@H]1O`, in test [4], the inhibition worked out at 50%.

With `CCOP(=O)(O)Cn1cnc(-c2cccc(-c3cccc(C(=O)Nc4ncnc5nc[nH]c45)c3)c2)c1`, the inhibition in test [2] was 75%. Regarding `O=C(Nc1ncnc2ncn(Cc3ccccc3)c12)c1cccc(-c2ccccc2)c1`, the inhibition in test [2] was 52%. As to `O=C(Nc1ncnc2[nH]cnc12)c1ccc(-c2ccccc2-c2nn[nH]n2)cc1`, in test [2], the inhibition is 10%. On the same count and under the same terms, then `O=C(O)Cn1cnc2c(NC(=O)c3cccc(-c4ccccc4)c3)ncnc21`, with 62%. Consider `CCOP(=O)(Cn1cnc2c(N)ncnc21)OCC`, for which the inhibition entry in test [1] is “inactive”.

On to `O=C(Nc1ncnc2[nH]cnc12)c1cccc(-c2ccccc2-c2nn[nH]n2)c1`, for which, in test [2], the inhibition amounted to 27%.

With `O=C(Nc1ncnc2c1ncn2COCc1ccccc1)c1cccc(-c2ccccc2)c1`, in test [2], the inhibition is 34%.

As for `Nc1ncnc2ncn(COCc3ccccc3)c12`, the inhibition entry in test [1] was “inactive”. Turning to `CC(=O)OCCn1cnc2c(N)ncnc21`, the inhibition result in test [1] is “inactive”. `O=C(Nc1ncnc2[nH]cnc12)c1ccccc1-c1ccc(-c2nn[nH]n2)cc1`: in test [2], the inhibition turned out to be 30%.

A word on the inhibition: it is how much of the control response was suppressed.

The values above are taken from ChEMBL document CHEMBL4387703, “Lead optimization and biological evaluation of fragment-based cN-II inhibitors” (Eur J Med Chem, 2019).
